Measurements taken from ChEMBL document CHEMBL3856271, “Bis-Michael Acceptors as Novel Probes to Study the Keap1/Nrf2/ARE Pathway” (J Med Chem, 2016).

Experiments:
Assay type in all cases: cell-based
[1] = target: T1, Keap1/Nrf2 (Homo sapiens) (UniProt Q16236+Q14145); assay: Inhibition of Keap1-Nrf2 interaction in HEK293T cells assessed as induction of ARE-luciferase gene expression at 20 uM after 24 hrs relative to control; conditions: HEK-293T
Procedure, shortened: (§1)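 HEK 293T cells (1 × 105) plated the day before transfection, transiently transfected with 0.1 μg ARE-luc (Nrf2 response element) plasmid by FuGENE6; next day treated with compounds (range 0–100 μM) or sulforaphane 10 μM as positive control for 24 h. Lysates read for luciferase activity; expressed as fold-induction. Cells grown in complete DMEM with 10% FBS, 37 °C, 5% CO2.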

[2] = target: T1, Keap1/Nrf2 (Homo sapiens); assay: Inhibition of Keap1-Nrf2 interaction in HEK293T cells assessed as induction of ARE-luciferase gene expression at 1 uM after 24 hrs relative to control; conditions: HEK-293T; procedure, shortened: as §1
[3] = target: T1, Keap1/Nrf2 (Homo sapiens); assay: Inhibition of Keap1-Nrf2 interaction in HEK293T cells assessed as induction of ARE-luciferase gene expression at 100 uM after 24 hrs relative to control; conditions: HEK-293T; procedure, shortened: as §1
[4] = Toxicity in HEK293T cells assessed as mortality at 100 uM after 24 hrs LDH assay relative to control; conditions: human, hek-293t
Procedure, shortened: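 HEK 293T cells cultured in complete DMEM (10% FBS, antibiotics, sodium pyruvate, nonessential amino acids, 2 mM L-glutamine) at 37 °C, 5% CO2. Treated with increasing concentrations of Keap1 ligands for 24 h. Supernatants collected, cells lysed in 1% Triton, and LDH activity measured with buffer containing L(+)-lactic acid and NAD. Mortality reported when over 5%.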

T1 sequence (Q14145 whole entry, looked up): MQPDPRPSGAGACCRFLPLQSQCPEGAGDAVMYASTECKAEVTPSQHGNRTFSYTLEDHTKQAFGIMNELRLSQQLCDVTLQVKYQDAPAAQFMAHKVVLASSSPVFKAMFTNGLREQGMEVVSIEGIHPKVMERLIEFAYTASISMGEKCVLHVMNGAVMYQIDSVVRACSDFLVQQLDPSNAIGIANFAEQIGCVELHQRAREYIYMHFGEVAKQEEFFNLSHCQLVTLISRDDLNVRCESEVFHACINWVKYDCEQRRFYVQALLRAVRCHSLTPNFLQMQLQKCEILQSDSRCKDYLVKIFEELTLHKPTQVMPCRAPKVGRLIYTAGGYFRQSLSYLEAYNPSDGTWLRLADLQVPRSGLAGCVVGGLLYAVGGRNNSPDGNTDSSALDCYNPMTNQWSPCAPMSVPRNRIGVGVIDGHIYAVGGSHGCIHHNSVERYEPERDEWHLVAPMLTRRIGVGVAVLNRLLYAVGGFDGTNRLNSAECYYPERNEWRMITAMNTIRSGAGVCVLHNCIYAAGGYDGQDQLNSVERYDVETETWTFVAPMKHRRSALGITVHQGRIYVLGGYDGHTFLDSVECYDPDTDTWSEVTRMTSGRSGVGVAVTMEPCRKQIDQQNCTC
T1 sequence (Q16236 whole entry, looked up): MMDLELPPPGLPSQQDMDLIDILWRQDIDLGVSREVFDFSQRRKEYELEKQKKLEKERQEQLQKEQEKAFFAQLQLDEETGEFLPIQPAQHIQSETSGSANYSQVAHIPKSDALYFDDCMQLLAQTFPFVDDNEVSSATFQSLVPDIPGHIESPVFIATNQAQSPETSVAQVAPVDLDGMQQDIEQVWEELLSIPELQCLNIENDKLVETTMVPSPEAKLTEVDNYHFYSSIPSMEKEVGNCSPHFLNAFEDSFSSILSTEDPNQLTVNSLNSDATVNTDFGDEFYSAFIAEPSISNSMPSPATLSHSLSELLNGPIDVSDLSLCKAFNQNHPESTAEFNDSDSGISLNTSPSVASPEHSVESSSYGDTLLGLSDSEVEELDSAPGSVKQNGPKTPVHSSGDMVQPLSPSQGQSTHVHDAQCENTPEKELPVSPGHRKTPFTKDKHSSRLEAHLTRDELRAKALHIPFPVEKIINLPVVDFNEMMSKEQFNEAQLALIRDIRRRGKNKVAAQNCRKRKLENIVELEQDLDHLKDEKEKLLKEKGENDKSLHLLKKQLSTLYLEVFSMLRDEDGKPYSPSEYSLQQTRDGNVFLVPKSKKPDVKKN

Structure (SMILES) | fold change (FC) [1] | fold change (FC) [2] | fold change (FC) [3] | Activity [4] | mortality [4] [%]
COC(=O)C1=CC(C)(C)CC(C)C1=O (stereo not drawn) | 2.75 | 1.17 | 4.6 | Non-Toxic | 
COC(=O)C1(C)CC(C)(C)C=CC1=O (stereo not drawn) | 2.43 | 1.47 | 4.56 |  | 
COC(=O)C1=CC(C)(C)CC(CC2CC(C)(C)C=C(C(=O)OC)C2=O)C1=O (stereo not drawn) | 3.6 | 4.49 | 101 |  | 24
COC(=O)C1=CC(C)(C)CC(CC(C)=O)C1=O (stereo not drawn) | 2.2 | 0.49 | 8.71 |  | 
COC(=O)C1=CC(C)(C)C=CC1=O | 3.39 | 1.35 | 10.3 |  | 
COC(=O)C1=CC2(CC(CCCC3CC4(C=C(C(=O)OC)C3=O)OCCO4)C1=O)OCCO2 (stereo not drawn) | 1.05 | 1 | 30.9 |  | 9
CC1(C)C=C(COC(=O)C2=CC(C)(C)CCC2=O)C(=O)CC1 | 3.78 | 2.02 | 121 |  | 15
C=CCOC(=O)C1=CC(C)(C)CCC1=O | 4.36 | 1.39 | 94.8 |  | 17
CC1(C)C=C(COC(=O)C2CC(C)(C)CCC2=O)C(=O)CC1 (stereo not drawn) | 3.79 | 2.98 | 4.02 |  | 
CC1(C)C=C(C(=O)OC(C)(C)C)C(=O)CC1 | 3.89 | 1.05 | 106 |  | 16
COC(=O)C1CC(C)(C)C=CC1=O (stereo not drawn) | 3.2 | 1.05 | 41.9 |  | 
COC(=O)C1=CC(C)(C)CC(CC(F)(F)F)C1=O (stereo not drawn) | 1.54 | 0.54 | 17.9 |  | 11
CC1(C)C=C(C(=O)O)C(=O)CC1 | 3.11 | 2 | 29.6 |  | 
C#CCC1CC(C)(C)C=C(C(=O)OC)C1=O (stereo not drawn) | 1.48 | 1.14 | 34.2 |  | 7
COC(=O)C1=CC(C)(C)CC(CC(=O)OC(C)(C)C)C1=O (stereo not drawn) | 2 | 0.65 | 1.75 |  | 
C=CCC1CC(C)(C)C=C(C(=O)OC)C1=O (stereo not drawn) | 2.05 | 1.34 | 25.3 | Non-Toxic | 
COC(=O)C1=CC2(CC(CC3CC4(C=C(C(=O)OC)C3=O)OCCO4)C1=O)OCCO2 (stereo not drawn) | 2.76 | 0.94 | 15.9 |  | 12
CCCCCCC1CC(C)(C)C=C(C(=O)OC)C1=O (stereo not drawn) | 2 | 1.15 | 64.7 | Non-Toxic | 

Now from value to molecule, other results behind:

fold change (FC) [1] | fold change (FC) [2] | fold change (FC) [3] | Structure (SMILES) | Activity [4] | mortality [4] [%]
248 | 4.71 |  | COC(=O)C1=CC(C)(C)CC(CCCC2CC(C)(C)C=C(C(=O)OC)C2=O)C1=O (stereo not drawn) |  | 
1.16 | 1.22 | 17.4 | CC1(C)C=C(I)C(=O)CC1 |  | 
 | 8.23 |  | COC(=O)C1=CC(C)(C)CC(CCCCC2CC(C)(C)C=C(C(=O)OC)C2=O)C1=O (stereo not drawn) |  | 
2.49 | 0.98 |  | COC(=O)C1=CC2(CC(C)C1=O)OCCO2 (stereo not drawn) | Non-Toxic | 
1.24 | 0.68 | 5.96 | COC(=O)CCC1CC(C)(C)C=C(C(=O)OC)C1=O (stereo not drawn) |  | 
2.19 | 1.4 | 20.2 | CCCCCCC1CC2(C=C(C(=O)OC)C1=O)OCCO2 (stereo not drawn) | Non-Toxic | 
1.85 | 1 | 1.29 | COC(=O)C1=CC(C)(C)CCC1O (stereo not drawn) |  | 
6.46 | 1.36 | 50.6 | COC(=O)C1=CC(C)(C)CCC1=O | Non-Toxic | 
 | 15.2 |  | COC(=O)C1=CC(C)(C)CC(C/C=C/CC2CC(C)(C)C=C(C(=O)OC)C2=O)C1=O (stereo not drawn) |  | 
0.92 | 0.95 | 48.5 | COC(=O)C1=CC(C)(C)CC(Cc2ccccc2)C1=O (stereo not drawn) | Non-Toxic | 
2.22 | 1.03 | 17.1 | COC(=O)C1=CC(C)(C)CC(CC#N)C1=O (stereo not drawn) |  | 
 | 52.5 |  | COC(=O)C1=CC(C)(C)CC(CC#CCC2CC(C)(C)C=C(C(=O)OC)C2=O)C1=O (stereo not drawn) |  | 
4.42 | 1.33 | 43.4 | CC1(C)C=C(Cl)C(=O)CC1 |  | 
0.77 | 0.72 | 1.46 | CC1(C)C=C(CO)C(=O)CC1 |  | 
